Measurements from publication PMC5869691 (Organic letters, 2018).
Values after ≈ are worked out from the molar mass of the structure shown.

Assays:
[1] = tested on: bacterial membranes; test: SYTOX uptake assay; assay type: cell-based; settings: SYTOX fluorescence; positive control 12,3,2,3,12
In short: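 All synthetic test compounds were run in a SYTOX uptake assay for membrane damage in S. aureus cells. Uptake was scored qualitatively as positive or negative.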

[2] = tested on: S. aureus; test: minimum inhibitory concentration; assay type: cell-based, Staphylococcus aureus
In short: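 Each synthetic test compound was tested against S. aureus SH1000, with USA300 and ATCC33591 as additional strains. MIC was read in both iron-rich medium (IRM) and iron-depleted medium (IDM), and values are given in μM. Vancomycin was the positive control run in parallel.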

| SMILES | membrane disruption (SYTOX uptake) [1] | MIC against S. aureus [2] [µM] |
| --- | --- | --- |
| CCC(=O)[C@H](C)C[C@@H](C)C[C@H](C)CC[C@@H](O)C[C@@H](O)[C@@H](CC(C)C)[C@@H](O)c1cc(O)cc(O)c1 [Baulamycin A, baulamycin A] | tested positive for membrane disruption |  |
| CC(=O)[C@H](C)C[C@@H](C)C[C@H](C)CC[C@@H](O)C[C@@H](O)[C@@H](CC(C)C)[C@@H](O)c1cc(O)cc(O)c1 [Baulamycin B, baulamycin B] | exception | 500 (≈ 233 µg/mL) |
